# Results reported in ChEMBL document CHEMBL3784960, “New 4-Functionalized Glutamate Analogues Are Selective Agonists at Metabotropic Glutamate Receptor Subtype 2 or Selective Agonists at Metabotropic Glutamate Receptor Group III” (J Med Chem, 2016).
# Active and inactive are the calls of the source. No cut-off for these calls is given here.
# Tests used:
# [1] = target: Metabotropic glutamate receptor 8 (Rattus norvegicus, UniProt P70579); experiment: Agonist activity at rat mGlu8 receptor expressed in HEK293 cells assessed as IP1 accumulation by IP-One functional assay; type: cell-based
# Method in brief: (§1)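 HEK293 cells were transiently electroporated with the rat receptor plus a chimeric Gi/Gq protein for PLC coupling and EAAC1. Medium was replaced by Glutamax at least 2 h before agonist. IP1 accumulation was measured by HTRF 24 h post-transfection, at least in duplicate. EC50 ± SEM came from n = 4−6 experiments.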
# [2] = target: Metabotropic glutamate receptor 7 (Rattus norvegicus, UniProt P35400); experiment: Agonist activity at rat mGlu7 receptor expressed in HEK293 cells assessed as IP1 accumulation by IP-One functional assay; type: cell-based; method in brief: as §1
# [3] = target: Metabotropic glutamate receptor 6 (Rattus norvegicus, UniProt P35349); experiment: Agonist activity at rat mGlu6 receptor expressed in HEK293 cells assessed as IP1 accumulation by IP-One functional assay; type: cell-based; method in brief: as §1
# [4] = target: T1, Metabotropic glutamate receptor 3 (Rattus norvegicus, UniProt P31422); experiment: Agonist activity at rat mGlu3 receptor by FRET based mGlu sensor assay
# Method in brief: (§2)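 Receptor carried an N-terminal SNAP-tag and was transfected into HEK293 cells. At 24 h, surface receptors were labelled for 1 h with 100 nM SNAP-Lumi4-Tb (donor) and 60 nM SNAP Green (acceptor), washed three times, then drug was added. Time-resolved FRET was recorded at 520 nm, at least in duplicate. EC50 ± SEM came from n = 4−6 experiments.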
# [5] = target: T2, Metabotropic glutamate receptor 2 (Rattus norvegicus, UniProt P31421); experiment: Agonist activity at rat mGlu2 receptor by FRET based mGlu sensor assay
# Method in brief: as §2, with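 “duplicate.” for “duplicate. EC50 ± SEM came from n = 4−6 experiments.”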
# [6] = target: T3, Excitatory amino acid transporter 1 (Homo sapiens, UniProt P43003); experiment: Substrate activity at human EAAT1 assessed as [3H]Asp uptake measured up to 300 uM
# [7] = Displacement of [3H]KA from rat synaptosome KA receptor after 60 mins by microplate scintillation counter analysis
# [8] = target: Metabotropic glutamate receptor 3 (Rattus norvegicus) (UniProt P31422); experiment: Agonist activity at mGlu3 receptor (rat) assessed as IP1 accumulation preincubated with 3 uM LY341495 for 20 mins followed by addition of 1 mM of compound by IP-One functional assay
# [9] = Displacement of [3H]AMPA from rat synaptosome AMPA receptor after 30 mins by microplate scintillation counter analysis
# [10] = target: T4, Metabotropic glutamate receptor 4 (Rattus norvegicus, UniProt P31423); experiment: Agonist activity at rat mGlu4 receptor expressed in HEK293 cells assessed as IP1 accumulation by IP-One functional assay; type: cell-based; method in brief: as §1
# [11] = target: T2, Metabotropic glutamate receptor 2; experiment: Agonist activity at rat mGlu2 receptor expressed in HEK293 cells assessed as IP1 accumulation by IP-One functional assay; type: cell-based
# Method in brief: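 HEK293 cells were transiently electroporated with the rat receptor plus a chimeric Gi/Gq protein for PLC coupling and EAAC1. Medium was replaced by Glutamax at least 2 h before agonist. IP1 accumulation was measured by HTRF 24 h post-transfection, at least in duplicate.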
# [12] = target: T3, Excitatory amino acid transporter 1; experiment: Inhibition of human EAAT1 assessed as [3H]Asp uptake
# [13] = target: Metabotropic glutamate receptor 2 (Homo sapiens) (UniProt Q14416); experiment: Agonist activity at mGlu2 receptor (unknown origin) assessed as IP1 accumulation preincubated with 3 uM LY341495 for 20 mins followed by addition of 1 mM of compound by IP-One functional assay
# Method in brief: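 Single-dose test in HEK293 cells cotransfected with rat receptor, chimeric Gi/Gq and EAAC1. Cells were pretreated with 3 μM LY341495 for 20 min at 37 °C, washed twice, then stimulated with 1 mM compound. IP1 was read by HTRF 24 h post-transfection. Comparison was against vehicle by one-way ANOVA with Dunnett's test.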
# [14] = target: T5, Excitatory amino acid transporter 2 (Homo sapiens, UniProt P43004); experiment: Substrate activity at human EAAT2 assessed as [3H]Asp uptake measured up to 300 uM
# [15] = target: T5, Excitatory amino acid transporter 2; experiment: Inhibition of human EAAT2 assessed as [3H]Asp uptake
# [16] = target: T6, Metabotropic glutamate receptor 5 (Rattus norvegicus, UniProt P31424); experiment: Agonist activity at rat mGlu5 receptor expressed in HEK293 cells assessed as IP1 accumulation by IP-One functional assay; type: cell-based
# [17] = target: T7, Metabotropic glutamate receptor 1 (Rattus norvegicus, UniProt P23385); experiment: Agonist activity at rat mGlu1 receptor expressed in HEK293 cells assessed as IP1 accumulation by IP-One functional assay; type: cell-based
# Method in brief: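 Rat group I receptor transiently electroporated into HEK293 with the EAAC1 glutamate transporter; medium switched to Glutamax at least 2 h before stimulation. IP1 was read by HTRF (IP-One kit) 24 h after transfection. Runs were at least in duplicate, with EC50 ± SEM from n = 4−6 experiments.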
# Glutamate NMDA receptor = experiment: Displacement of [3H]CGP from rat synaptosome NMDA receptor after 60 mins by microplate scintillation counter analysis; type: protein-complex assay
# [18] = target: T8, Excitatory amino acid transporter 3 (Homo sapiens, UniProt P43005); experiment: Inhibition of human EAAT3 assessed as [3H]Asp uptake
# T8 sequence (P43005 whole entry): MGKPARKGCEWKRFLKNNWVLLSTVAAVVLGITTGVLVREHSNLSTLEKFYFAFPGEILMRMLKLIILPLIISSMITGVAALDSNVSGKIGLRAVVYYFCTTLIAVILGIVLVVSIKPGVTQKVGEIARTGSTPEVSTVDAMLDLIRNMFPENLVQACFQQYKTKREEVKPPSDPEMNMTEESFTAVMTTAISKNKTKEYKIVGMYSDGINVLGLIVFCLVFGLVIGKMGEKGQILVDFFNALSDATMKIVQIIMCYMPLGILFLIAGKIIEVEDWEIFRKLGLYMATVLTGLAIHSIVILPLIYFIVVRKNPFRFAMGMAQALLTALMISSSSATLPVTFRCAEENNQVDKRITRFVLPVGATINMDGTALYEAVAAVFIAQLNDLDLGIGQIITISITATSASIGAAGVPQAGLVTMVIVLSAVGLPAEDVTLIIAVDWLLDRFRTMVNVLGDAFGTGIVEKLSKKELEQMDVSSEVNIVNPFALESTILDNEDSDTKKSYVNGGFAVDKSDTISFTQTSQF
# [19] = target: T7, Metabotropic glutamate receptor 1; experiment: Agonist activity at rat mGlu1 receptor expressed in HEK293 cells by intracellular Ca2+ mobilization assay; type: functional, cell-based
# [20] = target: T2, Metabotropic glutamate receptor 2; experiment: Agonist activity at rat mGlu2 receptor expressed in HEK293 cells by [35S]GTP-gamma binding assay; type: cell-based; conditions: read-out: EC50
# [21] = target: T4, Metabotropic glutamate receptor 4; experiment: Agonist activity at rat mGlu4 receptor expressed in HEK293 cells assessed as inhibition of forskolin stimulated cAMP production; type: functional, cell-based
# [22] = target: T6, Metabotropic glutamate receptor 5; experiment: Agonist activity at rat mGlu5 receptor expressed in HEK293 cells by intracellular Ca2+ mobilization assay; type: functional, cell-based
# [23] = target: T1, Metabotropic glutamate receptor 3; experiment: Agonist activity at rat mGlu3 receptor expressed in HEK293 cells by [35S]GTP-gamma binding assay; type: cell-based
# [24] = target: Metabotropic glutamate receptor 7 (Homo sapiens, UniProt Q14831); experiment: Agonist activity at human mGlu7 receptor expressed in HEK293 assessed as inhibition of forskolin stimulated cAMP production; type: functional, cell-based
# Metabotropic glutamate receptor 7 (Homo sapiens, UniProt Q14831), sequence (Q14831 whole entry): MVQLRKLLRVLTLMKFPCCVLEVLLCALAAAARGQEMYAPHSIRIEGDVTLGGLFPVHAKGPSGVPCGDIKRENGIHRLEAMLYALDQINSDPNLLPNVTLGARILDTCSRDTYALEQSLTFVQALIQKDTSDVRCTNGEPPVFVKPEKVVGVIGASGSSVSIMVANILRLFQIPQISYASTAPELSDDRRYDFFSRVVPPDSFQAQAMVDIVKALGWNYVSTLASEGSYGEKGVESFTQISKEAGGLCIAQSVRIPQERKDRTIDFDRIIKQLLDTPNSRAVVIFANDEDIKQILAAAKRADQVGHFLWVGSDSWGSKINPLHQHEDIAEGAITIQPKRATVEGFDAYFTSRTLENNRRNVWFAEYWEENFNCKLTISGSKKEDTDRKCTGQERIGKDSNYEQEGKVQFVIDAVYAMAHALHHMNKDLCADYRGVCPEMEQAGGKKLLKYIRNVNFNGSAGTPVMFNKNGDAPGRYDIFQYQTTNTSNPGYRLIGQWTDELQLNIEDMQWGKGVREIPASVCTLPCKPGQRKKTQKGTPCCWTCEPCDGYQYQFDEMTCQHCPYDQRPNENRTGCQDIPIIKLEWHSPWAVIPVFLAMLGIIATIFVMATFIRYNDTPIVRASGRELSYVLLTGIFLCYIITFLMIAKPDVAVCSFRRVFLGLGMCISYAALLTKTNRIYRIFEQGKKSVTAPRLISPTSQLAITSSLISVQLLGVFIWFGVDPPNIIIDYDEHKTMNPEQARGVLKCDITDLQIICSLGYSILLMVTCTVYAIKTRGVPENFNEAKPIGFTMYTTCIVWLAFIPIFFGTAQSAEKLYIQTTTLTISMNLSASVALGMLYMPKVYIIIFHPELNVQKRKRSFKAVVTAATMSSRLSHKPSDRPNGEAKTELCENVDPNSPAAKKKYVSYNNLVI
# T4 sequence (P31423 whole entry): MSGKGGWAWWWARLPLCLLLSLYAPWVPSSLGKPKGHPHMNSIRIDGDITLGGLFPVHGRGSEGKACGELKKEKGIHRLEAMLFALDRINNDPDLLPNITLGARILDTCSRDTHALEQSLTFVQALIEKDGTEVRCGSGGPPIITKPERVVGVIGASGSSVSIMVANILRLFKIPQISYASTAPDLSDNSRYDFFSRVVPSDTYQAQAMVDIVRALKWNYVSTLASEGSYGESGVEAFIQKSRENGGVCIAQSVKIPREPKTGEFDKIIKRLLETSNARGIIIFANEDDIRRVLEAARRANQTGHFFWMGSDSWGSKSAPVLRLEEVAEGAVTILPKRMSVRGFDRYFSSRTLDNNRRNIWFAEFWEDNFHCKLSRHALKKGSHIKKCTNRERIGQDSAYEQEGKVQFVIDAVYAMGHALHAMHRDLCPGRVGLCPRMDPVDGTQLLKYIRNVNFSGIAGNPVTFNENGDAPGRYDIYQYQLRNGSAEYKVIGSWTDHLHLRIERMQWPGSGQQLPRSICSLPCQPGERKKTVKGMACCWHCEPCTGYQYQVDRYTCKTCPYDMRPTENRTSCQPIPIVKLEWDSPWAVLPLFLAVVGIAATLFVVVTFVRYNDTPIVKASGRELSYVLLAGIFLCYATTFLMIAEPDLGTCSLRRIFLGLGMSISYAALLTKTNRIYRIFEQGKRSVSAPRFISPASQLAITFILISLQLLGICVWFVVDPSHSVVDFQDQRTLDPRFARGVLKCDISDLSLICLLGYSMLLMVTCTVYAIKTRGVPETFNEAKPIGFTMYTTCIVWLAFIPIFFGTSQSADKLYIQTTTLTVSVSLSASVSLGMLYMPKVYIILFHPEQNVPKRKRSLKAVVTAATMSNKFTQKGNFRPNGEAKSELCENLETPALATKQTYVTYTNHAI
# T7 sequence (P23385 whole entry): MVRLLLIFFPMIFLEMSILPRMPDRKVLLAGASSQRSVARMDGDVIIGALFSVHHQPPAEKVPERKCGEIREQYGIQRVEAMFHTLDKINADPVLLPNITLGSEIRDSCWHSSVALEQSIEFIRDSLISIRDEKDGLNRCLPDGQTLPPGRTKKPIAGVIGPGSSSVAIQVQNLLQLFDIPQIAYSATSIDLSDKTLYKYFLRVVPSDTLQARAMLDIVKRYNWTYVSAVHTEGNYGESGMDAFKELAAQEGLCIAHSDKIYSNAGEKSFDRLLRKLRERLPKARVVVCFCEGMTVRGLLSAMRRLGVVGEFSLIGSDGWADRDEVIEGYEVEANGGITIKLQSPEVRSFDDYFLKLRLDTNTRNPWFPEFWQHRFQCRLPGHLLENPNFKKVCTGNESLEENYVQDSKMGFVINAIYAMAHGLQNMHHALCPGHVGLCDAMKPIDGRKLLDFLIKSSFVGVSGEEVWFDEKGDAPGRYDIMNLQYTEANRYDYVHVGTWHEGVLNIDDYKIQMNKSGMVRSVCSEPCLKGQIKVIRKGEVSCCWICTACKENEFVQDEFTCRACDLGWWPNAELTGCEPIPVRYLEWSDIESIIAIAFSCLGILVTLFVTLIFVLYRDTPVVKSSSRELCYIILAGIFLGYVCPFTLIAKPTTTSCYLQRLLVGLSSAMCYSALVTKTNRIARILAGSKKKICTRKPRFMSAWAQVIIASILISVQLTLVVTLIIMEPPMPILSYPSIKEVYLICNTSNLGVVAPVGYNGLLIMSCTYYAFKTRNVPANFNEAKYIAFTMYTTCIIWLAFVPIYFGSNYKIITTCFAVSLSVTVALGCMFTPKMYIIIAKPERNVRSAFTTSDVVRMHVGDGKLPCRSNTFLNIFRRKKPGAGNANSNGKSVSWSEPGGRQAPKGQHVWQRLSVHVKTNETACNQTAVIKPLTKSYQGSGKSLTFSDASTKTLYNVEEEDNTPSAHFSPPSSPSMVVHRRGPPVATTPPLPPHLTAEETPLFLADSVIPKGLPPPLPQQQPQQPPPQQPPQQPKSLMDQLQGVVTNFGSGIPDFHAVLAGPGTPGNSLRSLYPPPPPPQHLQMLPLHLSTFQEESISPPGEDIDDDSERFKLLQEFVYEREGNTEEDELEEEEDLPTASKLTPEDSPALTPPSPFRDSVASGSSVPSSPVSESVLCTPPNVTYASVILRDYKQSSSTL
# T1 sequence (P31422 whole entry): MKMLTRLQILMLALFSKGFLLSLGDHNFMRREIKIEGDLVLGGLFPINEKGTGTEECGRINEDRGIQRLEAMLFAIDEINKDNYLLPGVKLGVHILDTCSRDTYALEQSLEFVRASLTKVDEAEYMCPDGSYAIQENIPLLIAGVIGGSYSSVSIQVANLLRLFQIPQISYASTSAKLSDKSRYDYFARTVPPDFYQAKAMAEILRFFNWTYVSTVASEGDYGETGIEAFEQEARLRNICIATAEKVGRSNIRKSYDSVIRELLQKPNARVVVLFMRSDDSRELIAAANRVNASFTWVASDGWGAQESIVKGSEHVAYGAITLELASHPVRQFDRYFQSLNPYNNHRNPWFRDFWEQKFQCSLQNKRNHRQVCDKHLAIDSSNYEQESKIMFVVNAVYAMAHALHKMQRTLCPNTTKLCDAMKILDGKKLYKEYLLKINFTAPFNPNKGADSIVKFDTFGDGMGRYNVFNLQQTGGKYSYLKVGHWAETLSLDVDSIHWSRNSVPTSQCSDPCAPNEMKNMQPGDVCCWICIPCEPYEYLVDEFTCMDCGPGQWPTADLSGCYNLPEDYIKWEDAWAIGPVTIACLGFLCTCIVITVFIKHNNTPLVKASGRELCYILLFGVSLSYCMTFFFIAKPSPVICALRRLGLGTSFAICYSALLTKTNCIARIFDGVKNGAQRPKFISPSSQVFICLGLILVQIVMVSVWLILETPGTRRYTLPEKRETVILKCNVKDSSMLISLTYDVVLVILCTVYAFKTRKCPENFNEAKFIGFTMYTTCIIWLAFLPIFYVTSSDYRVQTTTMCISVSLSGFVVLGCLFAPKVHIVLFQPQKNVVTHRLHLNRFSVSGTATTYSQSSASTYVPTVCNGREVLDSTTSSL
# Metabotropic glutamate receptor 6, sequence (P35349 whole entry): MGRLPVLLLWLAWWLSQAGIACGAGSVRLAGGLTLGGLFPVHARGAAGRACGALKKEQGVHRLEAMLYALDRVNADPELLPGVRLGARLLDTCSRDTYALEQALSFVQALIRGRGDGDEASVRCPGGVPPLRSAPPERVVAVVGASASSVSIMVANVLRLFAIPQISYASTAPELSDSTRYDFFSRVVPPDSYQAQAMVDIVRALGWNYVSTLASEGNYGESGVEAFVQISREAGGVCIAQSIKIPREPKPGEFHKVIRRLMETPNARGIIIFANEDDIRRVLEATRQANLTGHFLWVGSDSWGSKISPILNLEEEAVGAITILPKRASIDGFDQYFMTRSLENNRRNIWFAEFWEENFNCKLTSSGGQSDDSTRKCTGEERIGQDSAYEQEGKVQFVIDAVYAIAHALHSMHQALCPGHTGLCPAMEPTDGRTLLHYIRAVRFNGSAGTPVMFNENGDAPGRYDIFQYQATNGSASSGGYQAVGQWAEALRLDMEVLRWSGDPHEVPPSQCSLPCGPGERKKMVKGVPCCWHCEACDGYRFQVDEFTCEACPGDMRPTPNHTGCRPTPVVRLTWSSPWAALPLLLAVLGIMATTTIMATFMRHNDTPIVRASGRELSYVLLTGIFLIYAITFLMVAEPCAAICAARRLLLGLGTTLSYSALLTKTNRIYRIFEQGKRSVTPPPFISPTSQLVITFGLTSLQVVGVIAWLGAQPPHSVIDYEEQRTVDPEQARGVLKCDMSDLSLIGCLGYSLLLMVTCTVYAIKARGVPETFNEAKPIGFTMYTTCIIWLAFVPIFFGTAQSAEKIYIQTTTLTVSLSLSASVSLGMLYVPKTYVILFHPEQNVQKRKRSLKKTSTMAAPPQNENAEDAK
# Metabotropic glutamate receptor 7 (Rattus norvegicus, UniProt P35400), sequence (P35400 whole entry): as the sequence (Q14831 whole entry) above, with R5G, A27V, N454H, S488T, A520S, D578N counted along it
# Metabotropic glutamate receptor 3 (Rattus norvegicus), sequence (P31422 whole entry, looked up): as the sequence (P31422 whole entry) above
Structure (SMILES),EC50 [2],EC50 [3],EC50 [4],EC50 [5],Activity [6],IC50 [7],EC50 [1],IC50 [9],EC50 [10],EC50 [11],IC50 [12],Activity [14],IC50 [15],EC50 [16],EC50 [17],Ki (Glutamate NMDA receptor),EC50 [19],EC50 [20],EC50 [21],EC50 [22],further results
N[C@@H](CCP(=O)(O)O)C(=O)O,340 µM,1.91 µM,,,,,,,,,,,,,,,,,,,EC50 ([1]; hek293): 0.07 µM
N[C@@H](C[C@]1(C(=O)O)C[C@H]1C(=O)O)C(=O)O,120 µM,0.49 µM,> 1000 µM,> 1000 µM,inactive,> 100 µM,0.68 µM,> 100 µM,0.13 µM,145 µM,> 300 µM,inactive,> 300 µM,> 1000 µM,> 1000 µM,13 µM,,,,,Activity [8]: inactive; Activity [13]: Active; IC50 [18]: > 300 µM
CCC[C@H](C[C@H](N)C(=O)O)C(=O)O,,,,,,,,,,,,,,,,,> 1000 µM,> 1000 µM,> 1000 µM,,
N[C@H](C(=O)O)C1[C@@H](C(=O)O)[C@@H]1C(=O)O (stereo partly specified),,,0.08 µM,0.35 µM,,,,,,,,,,,,,,,,,
N[C@@H](C[C@@]1(C(=O)O)C[C@H]1C(=O)O)C(=O)O,> 1000 µM,> 1000 µM,> 1000 µM,> 1000 µM,inactive,> 100 µM,> 1000 µM,> 100 µM,> 1000 µM,> 1000 µM,> 300 µM,inactive,> 300 µM,> 1000 µM,> 1000 µM,> 100 µM,,,,,IC50 [18]: > 300 µM
CN(O)C(=O)CC[C@H](C[C@H](N)C(=O)O)C(=O)O,,,,,,,,,,,,,,,,,> 1000 µM,> 1000 µM,> 1000 µM,> 1000 µM,EC50 [23]: > 1000 µM; EC50 [24]: > 1000 µM
N[C@@H](C[C@@]1(C(=O)O)C[C@@H]1C(=O)O)C(=O)O,> 1000 µM,17.8 µM,> 1000 µM,> 1000 µM,inactive,> 100 µM,20.8 µM,> 100 µM,2.48 µM,> 1000 µM,> 300 µM,inactive,> 300 µM,> 1000 µM,> 1000 µM,15 µM,,,,,IC50 [18]: > 300 µM
NC(=O)CC[C@H](C[C@H](N)C(=O)O)C(=O)O,,,,,,,,,,,,,,,,,> 1000 µM,> 1000 µM,> 1000 µM,> 1000 µM,
COC(=O)CC[C@H](C[C@H](N)C(=O)O)C(=O)O,,,,,,,,,,,,,,,,,> 1000 µM,> 1000 µM,> 1000 µM,> 1000 µM,
N[C@@H](C[C@@H](CCC(=O)NO)C(=O)O)C(=O)O,,,,,,,,,,,,,,,,,> 1000 µM,> 1000 µM,> 1000 µM,> 1000 µM,EC50 [23]: > 1000 µM; EC50 [24]: > 1000 µM
